Measured values published in PubChem BioAssay.
Inconclusive results are not listed.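 How the source made its calls, unless noted: active means RAM network inhibition above 8.4% in each of two replicates, 3 SD over the compound average; inconclusive means above 8.4% inhibition in only one replicate; inactive means 8.4% inhibition or less in each replicate.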

How the values were obtained:
[1] = OD615 S. cerevisiae growth inhibition, permissive medium, pilot counter-assay, permissive growth control for S. cerevisiae lifespan shortening project (AID 705;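 active means growth inhibition above 25% in both replicates, a cutoff set 3 SD above the mean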); conditions: OD615, 24 h, at 10 µM, hits give high values
Method in brief: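 System: Engineered DeaD yeast | Buffer or medium: SC raffinose/galactose permissive medium | Doses: 10 µM single dose, 0.25% DMSO | Times: 24 h exposure, 30 °C | Measured by: OD615 turbidity read | Read-out: Yeast growth inhibition indicated by reduced 24 h OD615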

[2] = Restrictive medium S. cerevisiae growth inhibition, OD615, pilot screen of yeast lifespan reduction project, restrictive growth control (AID 706;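 active means growth inhibition above a set limit, 3 SD over mean compound inhibition, in both replicates, cut at about 43% in these data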;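 further: modified DeaD lifespan yeast strain shifted to restrictive glucose medium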); conditions: OD615, 48 h, at 10 µM, hits give high values
Method in brief: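 Assay system: engineered S. cerevisiae DeaD strain; Buffer or medium: CSMM-D glucose medium; Dosing: 10 µM compound, 0.25% DMSO; Times: cell pre-growth 4 h, compound exposure 48 h, 30 °C; Detection: absorbance (optical density) measured at 615 nm.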

[3] = viability gain of MRP-1-high H69AR cells under doxorubicin, pilot screen, MRP-1 activator project, CellTiter-Glo, duplicate (AID 807;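 active means viability increase at or above a cutoff of the median across tested compounds plus 3 SD, cut at about 8.5% in these data, passing the limit was not always enough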;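 further: compound pretreatment 18-22 h then 72 h combined with doxorubicin; 0% = doxorubicin alone and 100% = vehicle without doxorubicin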); conditions: H69AR viability with doxorubicin, CellTiter-Glo luminescence; at 10 µM; hits give high values
[4] = growth suppression of beta-catenin knockout HCT116, pilot screen, human colon tumor cells (AID 823;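 active means cell viability at or below a set limit in both duplicate runs, the limit being the all-compound median minus 4 SD, cut at about 23% in these data, passing the limit was not always enough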;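 further: 0% = wells killed by 20 µM Hyamine and 100% = untreated DMSO cell wells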); conditions: CellTiter-Glo, 60 h, at 10 µM, hits give low values
[5] = growth suppression of PTEN-deleted HCT116, pilot screen, cell-based, HCT116 clonal line, CellTiter-Glo (AID 824;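 active means viability at or below 27.92% in each of two runs, the all-compound median minus 4 SD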;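 further: 0% = 20 µM Hyamine control and 100% = vehicle cell control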); conditions: 60 h, at 10 µM, hits give low values
[6] = inhibitors of the yeast RAM network, pilot screen, dse1pr::URA3 reporter, 5-FOA selection (AID 869;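 active means inhibition over a set limit, the all-compound mean plus 3 SD, in both replicate runs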;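 further: 0% = DMSO wells with no growth and 100% = 10 µM 1-NA-PP1 with full growth; RAM network block rescues cells from 5-FOA so hits raise OD615 growth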); conditions: S. cerevisiae dse1pr::URA3 5-FOA growth, OD615, 2 d; at 10 µM; hits give high values; strain carries analog-sensitive mutant Cbk1 kinase
[7] = RAM signaling pathway blockade in yeast – S. cerevisiae, Pdr1DBD-CYC8 efflux-inhibited sensitized strain, primary screen (AID 1298);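 further: 0% = DMSO untreated cells without growth and 100% = 10 µM 1-NA-PP1 full growth; higher means more yeast growth rescued from 5-FOA killing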; conditions: S. cerevisiae cbk1-as DSE1-URA3 strain, 5-FOA growth OD615, 2 d; at 50 µM; hits give high values

CN1C(=O)CS(=O)c2ccc(C(=O)NC3CC3)cc21 (stereo not drawn)
inactive: growth inhibition [1] 1.7% | growth inhibition [2] -0.875% | viability increase [3] -2.2% | viability [4] 99.4% | viability [5] 95.4% | inhibition [6] 2.25% | RAM network inhibition [7] -1.59%

CCCCNC(=O)c1cc(-c2ccc(OC)c(OC)c2)on1
inactive: growth inhibition [1] 0.455% | growth inhibition [2] 5.25% | viability increase [3] 2.07% | viability [4] 104% | viability [5] 96.9% | inhibition [6] -0.37% | RAM network inhibition [7] -0.26%

CCn1c(CNC(=O)C(C)(C)C)nc2ccccc21
inactive: growth inhibition [1] -13.2% | growth inhibition [2] -10.8% | viability increase [3] -1.1% | viability [4] 104% | viability [5] 101% | inhibition [6] 1.73% | RAM network inhibition [7] 1.9%

O=C1CC(N2CCN(C(c3ccccc3)c3ccccc3)CC2)C(=O)N1 (stereo not drawn)
inactive: growth inhibition [1] -8.31% | growth inhibition [2] -9.7% | viability increase [3] -1.16% | viability [4] 102% | viability [5] 102% | inhibition [6] 1.03% | RAM network inhibition [7] 5.3%

COc1ccc(-c2cc(N)n(S(=O)(=O)Cc3ccccc3)n2)c(OC)c1
inactive: growth inhibition [1] -2.75% | growth inhibition [2] -12.7% | viability increase [3] 0.27% | viability [4] 101% | viability [5] 96.8% | inhibition [6] 2.42% | RAM network inhibition [7] 5.13%

O=C(c1cnc2n(c1=O)CCS2)N1CCN(C(c2ccccc2)c2ccc(Cl)cc2)CC1 (stereo not drawn)
inactive: growth inhibition [1] -9.19% | growth inhibition [2] -3.16% | viability increase [3] -5.31% | viability [4] 79.1% | viability [5] 63.7% | inhibition [6] 1.31% | RAM network inhibition [7] 2.72%

CC1(C)CC(=O)C(C=Nc2ccccc2)=C(O)C1
inactive: growth inhibition [1] -7.81% | growth inhibition [2] 1.81% | viability increase [3] -1.32% | viability [4] 98.1% | viability [5] 96.2% | inhibition [6] 2.92% | RAM network inhibition [7] 1.59%

CCc1ccc(NC(=O)CSc2nnc(Cc3cccn3C)n2-c2ccc(F)cc2)cc1
inactive: growth inhibition [1] 4.25% | growth inhibition [2] 12.9% | viability increase [3] -5.81% | viability [4] 77.2% | viability [5] 68.9% | inhibition [6] 0.05% | RAM network inhibition [7] 7.15%

COc1ccc(CCNC(=O)c2cnccn2)cc1
inactive: growth inhibition [1] -10.1% | growth inhibition [2] -2.55% | viability increase [3] 0.3% | viability [4] 102% | viability [5] 87.2% | inhibition [6] 3.53% | RAM network inhibition [7] 2.5%

Cc1ccc(-c2nc(CS(=O)CC(=O)NCCC(C)C)c(C)o2)cc1 (stereo not drawn)
inactive: growth inhibition [1] -6.7% | growth inhibition [2] -1.91% | viability increase [3] -0.71% | viability [4] 92.2% | viability [5] 95.8% | inhibition [6] 1.14% | RAM network inhibition [7] 3.42%

Cn1nc(CC(=O)NC2CCCCCC2)c2ccccc2c1=O
inactive: growth inhibition [1] 3.21% | growth inhibition [2] 6.03% | viability increase [3] -2.58% | viability [4] 62.4% | viability [5] 76.4% | inhibition [6] 0.825% | RAM network inhibition [7] 1.38%

CCOC(=O)CON1C(=O)C(C)(C)N(OCC(=O)OCC)C(=O)C1(C)C
inactive: growth inhibition [1] -0.865% | growth inhibition [2] -9.37% | viability increase [3] -0.75% | viability [4] 104% | viability [5] 101% | inhibition [6] 0.38% | RAM network inhibition [7] 1.33%

COc1ccc(NC(=O)C2CCN(S(=O)(=O)c3cccc4cccnc34)CC2)cc1OC
inactive: growth inhibition [1] -4.2% | growth inhibition [2] 0.21% | viability increase [3] -1.69% | viability [4] 107% | viability [5] 96.6% | inhibition [6] 1.41% | RAM network inhibition [7] 1.04%

CCN1C(=O)CS/C1=N\c1nccs1
inactive: growth inhibition [1] 1.12% | growth inhibition [2] 1.68% | viability increase [3] 0.86% | viability [4] 105% | viability [5] 105% | inhibition [6] 1.64% | RAM network inhibition [7] -1.23%
